Reference: PubChem BioAssay
The source made the active and inactive calls.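 The calls were made as follows, unless noted: active = fluorescence slope after compound addition differing from the mean of all tested samples at 99.7% confidence, mostly higher but some lower; inactive = the rest.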

Key:
[1] = inhibitors of TNFa-induced NFkB p65 translocation, primary screen, imaging, HUVEC, MLSMR starter and 10KST1 sets (AID 438;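 active = inhibition above 20% together with a positive visual image hit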;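 also: compound added about 3h40 before a 20 min TNFalpha stimulation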;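 as to inhibition: signal is the nuclear over cytoplasmic p65 intensity ratio per well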); conditions: HUVEC TNFa-induced p65 nuclear translocation; cell count: measured here: nuclei count (cytotoxicity indicator), at 2.08 µM; inhibition: at 2 µM, stronger effect = higher value, 0% TNFa-plus-vehicle, 100% no-TNFa wells
[2] = reduction of polyQ htt aggregates in cells – imaging, exon1htt(103Q)mCFP cells, high-content imaging, primary screen (AID 483;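 active = visual image review flags a hit and inhibition of aggregation exceeds 20%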;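 also: compound exposure lasted 3 days before fixation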;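 as to nuclei count: percent of the per-plate median nuclei count of sample wells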); conditions: exon1htt(103Q)mCFP cell line, aggregate imaging, at 2 µM; inhibition of aggregation: stronger effect = higher value; nuclei count: measured here: cell count, toxicity
[3] = endothelial E-selectin expression blockers – imaging, HUVEC, immunofluorescence, MLSMR starter and 10KST1 sets, primary screen (AID 487;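 active = visually confirmed hit in the image check and inhibition above 20%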;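 as to inhibition: signal is fraction of cell area covered by stained E-selectin grains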;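 as to nuclei count: 100% = median nuclei count of all wells on the same plate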); conditions: HUVEC TNFalpha-induced E-selectin immunofluorescence imaging, at 2 µM; inhibition: stronger effect = higher value; nuclei count: measured here: cell number, toxicity
[4] = molecular target: Voltage-gated potassium channel subunit beta-2 (Rattus norvegicus) (UniProt P62483); assay: inhibitors of rat Kvbeta2 reductase activity – biochemical, NADPH fluorescence, primary screen (AID 622;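 active = fluorescence slope higher than the sample average by over 3 SD, cut at about -0.22 in these data, passing the limit was not always enough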;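 also: slope of raw intensity against log time taken from 70 to 1610 s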); conditions: recombinant KvBeta, 4-cyanobenzaldehyde reduction, at 10 µM, stronger effect = higher value
[5] = molecular target: Voltage-gated potassium channel subunit beta-2 (Rattus norvegicus) (UniProt P62483); assay: enhancers of rat Kvbeta2 NADPH turnover – biochemical, NADPH fluorescence, primary screen (AID 623;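 active = NADPH fluorescence slope more negative than the mean of all samples by about 3 SD, 99.7% confidence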;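 also: fluorescence intensity change per second fitted from 20 to 320 s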); conditions: Recombinant KvBeta, NADPH fluorescence decrease slope, 10 min; at 10 µM; stronger effect = lower value
[6] = molecular target: Muscarinic acetylcholine receptor M4 (Homo sapiens) (UniProt P08173); assay: M4-linked GIRK flux change, two-sided – cell-based, HEK293 M4/GIRK, thallium flux, BTC-AM, M4 allosteric agonist project, primary screen (AID 625); conditions: at 10 µM, actives lie on both sides;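 also: thallium influx through GIRK channels coupled to M4 in HEK293 cells with BTC-AM dye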
Procedure, shortened: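 Material – HEK293 cells with M4 receptor and GIRK channels · Buffer or medium – pH 7.3 thallium assay buffer · Doses – one dose, 10 µM final · Timing – cells overnight at 37 °C, BTC-AM loading 1 h, reads 2 min total · Measured by – kinetic fluorescence with BTC-AM dye · Controls – carbachol and DMSO controls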

[7] = blockers of RIG-like receptor reporter activation – cell-based, Sendai virus stimulus, luciferase, 10K MLSCN set, TLR/RLR signaling modifier project, primary screen (AID 602276;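 active = inhibition at or above 50% at 10 µM; inactive = inhibition below 50%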;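 also: firefly luciferase from ISG56 promoter only with Renilla not read in this screen; 0% = Sendai virus plus DMSO and 100% = medium plus DMSO without virus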); conditions: HEK293 RL24 IRF3 luciferase reporter, at 10 µM, stronger effect = higher value
[8] = TLR3 IRF3 reporter activation blockers – cell-based, poly I:C stimulus, luciferase, 10K MLSCN set, primary screen (AID 602277;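 active = inhibition of the reporter signal at or above 50%; inactive = inhibition below 50%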); conditions: HEK293-TLR3 RL24 IRF3 luciferase reporter, at 10 µM, stronger effect = higher value

Chain of Voltage-gated potassium channel subunit beta-2 (Rattus norvegicus) (P62483 whole entry, looked up): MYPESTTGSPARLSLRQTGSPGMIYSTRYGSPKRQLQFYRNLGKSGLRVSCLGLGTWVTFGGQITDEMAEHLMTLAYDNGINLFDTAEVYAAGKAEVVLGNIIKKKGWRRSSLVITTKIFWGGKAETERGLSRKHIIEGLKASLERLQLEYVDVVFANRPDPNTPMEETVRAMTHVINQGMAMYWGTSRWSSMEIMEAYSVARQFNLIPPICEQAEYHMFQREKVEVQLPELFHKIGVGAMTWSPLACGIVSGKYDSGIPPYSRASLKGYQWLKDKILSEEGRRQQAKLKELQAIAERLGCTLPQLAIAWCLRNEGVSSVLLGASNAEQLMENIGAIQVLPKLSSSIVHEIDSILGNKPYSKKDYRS
Chain of Muscarinic acetylcholine receptor M4 (Homo sapiens) (P08173 whole entry, looked up): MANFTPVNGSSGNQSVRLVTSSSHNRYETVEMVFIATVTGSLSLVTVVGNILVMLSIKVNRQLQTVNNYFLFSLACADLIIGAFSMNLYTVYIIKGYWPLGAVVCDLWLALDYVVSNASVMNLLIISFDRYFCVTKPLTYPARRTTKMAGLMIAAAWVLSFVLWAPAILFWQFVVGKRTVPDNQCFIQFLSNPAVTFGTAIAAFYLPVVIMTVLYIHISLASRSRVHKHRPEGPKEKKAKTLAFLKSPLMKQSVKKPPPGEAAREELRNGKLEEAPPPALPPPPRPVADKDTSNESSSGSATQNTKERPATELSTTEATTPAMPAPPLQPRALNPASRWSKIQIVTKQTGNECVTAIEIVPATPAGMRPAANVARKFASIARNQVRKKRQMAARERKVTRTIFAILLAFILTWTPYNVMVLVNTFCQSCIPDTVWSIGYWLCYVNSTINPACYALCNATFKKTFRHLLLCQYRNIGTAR

SMILES	cell count [1]	inhibition [1]	inhibition of aggregation [2]	nuclei count [2] [%]	inhibition [3]	nuclei count [3] [%]	fluorescence slope [4]	NADPH fluorescence slope [5]	fluorescence slope [6]	inhibition [7]	inhibition [8]
c1ccc2nc(-c3nc4ccccc4[nH]3)ccc2c1	574	9.8% (inactive)	-19.5% (inactive)	85.8	-6.9% (inactive)	101	-0.551 (inactive)	-2.7e-05 (inactive)	0.00356 (inactive)	11.5% (inactive)	-35.5% (inactive)
COc1ccc(Br)cc1S(=O)(=O)N1CCOCC1	336	5% (inactive)	-25.8% (inactive)	119	-6.1% (inactive)	113	-0.462 (inactive)	-3.5e-05 (inactive)	0.00557 (inactive)	17.4% (inactive)	16.5% (inactive)
COc1cc(C)nc(OCCNC(=O)COc2ccc(Cl)cc2C)n1	705	23.3% (active)	-16% (inactive)	109	-53.9% (inactive)	123	-0.499 (inactive)	0.00012 (inactive)	0.00677 (inactive)	-3.41% (inactive)	-6.37% (inactive)
Cc1cccc(NCc2ccccc2O)c1	454	4.9% (inactive)	1.3% (inactive)	94.5	10.3% (inactive)	104	-0.55 (inactive)	-2.3e-05 (inactive)	0.00568 (inactive)	10.1% (inactive)	3.99% (inactive)
COCCNC(=O)CN(C)S(=O)(=O)c1ccc2c(c1)OCCO2	577	-12.1% (inactive)	-1.9% (inactive)	101	-59.8% (inactive)	108	-0.527 (inactive)	1.9e-05 (inactive)	0.00472 (inactive)	11.9% (inactive)	21.2% (inactive)
O=C(Nc1nc(-c2ccccc2)cs1)C1CCCCN1S(=O)(=O)c1ccccc1 (stereo unspecified)	509	6.9% (inactive)	-0.8% (inactive)	101	-18.7% (inactive)	96.2	-0.659 (inactive)	1.4e-05 (inactive)	0.00633 (inactive)	-0.318% (inactive)	1.39% (inactive)
COC(=O)c1c(N)n(-c2cc(OC)cc(OC)c2)c2nc3ccccc3nc12	700	9.4% (inactive)	2.3% (inactive)	84.9	28.6% (inactive)	80	-0.0659 (inactive)	-2.3e-05 (inactive)	0.00491 (inactive)	2.96% (inactive)	-6.82% (inactive)
CCN(Cc1cc2cc(OC)ccc2[nH]c1=O)C(=O)Cc1ccc(OC)cc1	369	1.8% (inactive)	-11.9% (inactive)	114	-57.8% (inactive)	124	-0.549 (inactive)	-9.8e-05 (inactive)	0.00319 (inactive)	11.4% (inactive)	5.34% (inactive)
N#Cc1c(-c2ccccc2)nc(SCc2nc(N)nc(N3CCCCC3)n2)[nH]c1=O	401	-14% (inactive)	13% (inactive)	85.3	-20.8% (inactive)	97.8	-0.442 (inactive)	0.000117 (inactive)	0.00582 (inactive)	14.8% (inactive)	-10.4% (inactive)
CCOc1nc(-c2ccccc2)ccc1-c1noc(-c2cccnc2)n1	233	8.4% (inactive)	-0.3% (inactive)	99.4	29.6% (inactive)	91.1	-0.427 (inactive)	-0.000244 (inactive)	0.00434 (inactive)	-14.5% (inactive)	-16% (inactive)
COc1ccccc1NC(=O)N(Cc1ccccc1)c1ccccn1	756	3.2% (inactive)	-5.9% (inactive)	93.7	19.9% (inactive)	114	-0.581 (inactive)	-7e-05 (inactive)	0.00744 (inactive)	-7.55% (inactive)	-38.8% (inactive)
COCCn1c(=NC(=O)CSC(C)=O)sc2cc(F)ccc21	426	-6.2% (inactive)	33.6% (inactive)	93.7	-22% (inactive)	106	-0.379 (inactive)	4.1e-05 (inactive)	0.00556 (inactive)	13.7% (inactive)	22.7% (inactive)
Cn1c(=O)n(C)c2cc(NC(=O)C(F)(F)F)ccc21	231	-14.4% (inactive)	34.3% (active)	96.5	-10.9% (inactive)	103	-0.449 (inactive)	-3.6e-06 (inactive)	0.00534 (inactive)	5.97% (inactive)	17.7% (inactive)
CNC(=O)CSc1nnc(-c2cc(C)cc(C)c2)o1	669	-5% (inactive)	0.4% (inactive)	123	-34.6% (inactive)	124	-0.547 (inactive)	-3.9e-05 (inactive)	0.00519 (inactive)	4.57% (inactive)	-12.1% (inactive)
CSc1ccccc1NC(=O)c1noc2c1CCC2	416	2.6% (inactive)	-0.9% (inactive)	109	-55.8% (inactive)	120	-0.593 (inactive)	-8e-06 (inactive)	0.00589 (inactive)	-12.4% (inactive)	-50.3% (inactive)
COc1cc2c(cc1OC)-c1cc(OCc3cccnc3)nc(=O)n1CC2	753	-8.4% (inactive)	-4.9% (inactive)	96.1	-49% (inactive)	116	-0.0427 (active)	-1.1e-05 (inactive)	0.00535 (inactive)	31.6% (inactive)	28.8% (inactive)
O=C(CSc1nc(C2CCCCC2)n(-c2ccccc2)n1)NCCN1C(=O)CSC1=O	382	-5.9% (inactive)	8% (inactive)	112	-13.3% (inactive)	140	-0.572 (inactive)	-4.9e-05 (inactive)	0.00728 (inactive)	15.1% (inactive)	23.3% (inactive)
Cc1cc(C(F)F)n2ncc(C(=O)NC3CCCCCC3)c2n1	354	0% (inactive)	-4.8% (inactive)	106	1.4% (inactive)	113	-0.569 (inactive)	-7.1e-05 (inactive)	0.00445 (inactive)	15.9% (inactive)	15.5% (inactive)
CCOC(=O)CSc1nc2cc(C(=O)NCc3ccco3)ccc2c(=O)n1C1CCCCC1	455	4.3% (inactive)	-11.8% (inactive)	92	10% (inactive)	93.7	-0.397 (inactive)	-5.9e-05 (inactive)	0.00847 (inactive)	12.1% (inactive)	18.6% (inactive)
Cc1ccc(-c2cc(C(=O)NCc3ccc4c(c3)OCO4)no2)cc1	382	0.3% (inactive)	8.6% (inactive)	92.9	17% (inactive)	101	-0.315 (inactive)	-6.4e-05 (inactive)	0.00532 (inactive)	-10.4% (inactive)	-26.2% (inactive)
CCN(Cc1nc2cc(OC)c(OC)cc2c(=O)[nH]1)C(=O)c1ccc(S(=O)(=O)N(C)C)cc1	311	11.1% (inactive)	-0.9% (inactive)	119	14.8% (inactive)	89.6	-0.399 (inactive)	-0.000108 (inactive)	0.00948 (inactive)	13.8% (inactive)	28.7% (inactive)
Cc1cc(C)cc(OCCCC(=O)O)c1	254	9.4% (inactive)	12.3% (inactive)	118	-45% (inactive)	94.2	-0.531 (inactive)	-4.2e-05 (inactive)	0.00463 (inactive)	-0.0954% (inactive)	17.4% (inactive)
CC(C)(C)OC(=O)N1CCN(c2ccc(NC(=O)c3cc4ccccc4oc3=O)cc2)CC1	409	4.4% (inactive)	-4.1% (inactive)	110	-52.6% (inactive)	107	-0.582 (inactive)	-4.9e-05 (inactive)	0.0076 (inactive)	16.2% (inactive)	-11.3% (inactive)
CCC(=O)N1CCc2cc(Br)cc(S(=O)(=O)C3(C(=O)OC)CC3)c21	469	2.5% (inactive)	-5.1% (inactive)	98.8	3.4% (inactive)	97.1	-0.554 (inactive)	-3.7e-05 (inactive)	0.00618 (inactive)	17% (inactive)	18% (inactive)
CC1CCCC(NC(=O)CSc2ncccc2C(=O)O)C1C (stereo unspecified)	660	-10% (inactive)	7.4% (inactive)	117	-55.4% (inactive)	112	-0.566 (inactive)	-8.3e-06 (inactive)	0.00597 (inactive)	13.9% (inactive)	24.3% (inactive)
Cc1nc(/N=C\N(C)C)sc1C(=O)Nc1ccccc1	602	1.5% (inactive)	-11.8% (inactive)	113	-27.8% (inactive)	97.5	-0.306 (inactive)	-2e-05 (inactive)	0.00595 (inactive)	-2.68% (inactive)	-18.9% (inactive)
